Data published in ChEMBL document CHEMBL2429787, “Sulfonyl-polyol N,N-dichloroamines with rapid, broad-spectrum antimicrobial activity” (Bioorg Med Chem Lett, 2013).
pIC50: −log10 of the molar value. Converted amounts (≈) assume the structure as drawn.

Columns and labels:
[1] = test system: Human adenovirus 5; experiment: Ratio of IC50 for Adenovirus 5 ATCC VR-1516 at pH 7 to IC50 for Adenovirus 5 ATCC VR-1516 at pH 4; assay type: functional
In short: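 Ad5 virucidal IC50 was determined in PBS (pH 7) and acetate saline buffer (pH 4) using 60 min room-temperature exposure, neutralization, A549 infection, 6-day CPE by CCK-8 and sigmoidal fit. The ratio is IC50 at pH 7 over IC50 at pH 4.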

[2] = test system: Human adenovirus 5; experiment: Virucidal activity against Adenovirus 5 ATCC VR-1516 infected in human A549 cells assessed as viral cytopathic effect at pH 4 incubated for 1 hr measured after 6 days by three-fold serial dilution assay; assay type: functional, organism-based; conditions: for pIC50: Human mastadenovirus C, ATCC VR-1516, A549, read-out: IC50; for IC50: a549
In short: (§1)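 Virus was diluted in 20 mM PBS or 5 mM acetate saline buffer with 2.5% glycerol and mixed 1:1 with threefold compound dilutions (quadruplicate) for 60 min at room temperature. It was neutralized with 2× D-MEM/F12 plus 20% FBS for 60 min, then adsorbed 1–2 h at 37 °C onto A549 (Ad5) or Vero (HSV-1) cells. Cells were washed, grown 6 days, and CPE read by CCK-8. IC50 came from a sigmoidal fit with top fixed at 100.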

[3] = test system: Escherichia coli; experiment: Bactericidal activity against Escherichia coli ATCC 25922 at pH 7 after 1 hr by CLSI method; assay type: functional; conditions: ATCC 25922, 1 h
In short: (§2)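 MBC by modified CLSI M26-A: broth replaced with 0.9% acetate saline buffer pH 4 or PBS pH 7. Mid-log bacteria were centrifuged and resuspended in buffer, then added to serial twofold compound dilutions (final 10⁵–10⁶ CFU/mL) for 1 h at room temperature. Aliquots were plated on agar (24 h, 35 °C) and CFU counted. MBC is the lowest concentration giving >99.9% kill.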

[4] = test system: Staphylococcus aureus; experiment: Bactericidal activity against Staphylococcus aureus ATCC 29213 at pH 7 after 1 hr by CLSI method; assay type: functional; conditions: ATCC 29213, 1 h; in short: as §2
[5] = test system: Staphylococcus aureus; experiment: Ratio of MBC for Staphylococcus aureus ATCC 29213 at pH 7 to MBC for Staphylococcus aureus ATCC 29213 at pH 4; assay type: functional
In short: (§3)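 MBC was measured in PBS pH 7 and in acetate saline buffer pH 4 (1 h room-temperature exposure, >99.9% kill endpoint, CFU plating). The ratio is MBC at pH 7 over MBC at pH 4.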

[6] = test system: Human alphaherpesvirus 1; experiment: Virucidal activity against Herpes simplex virus (type 1 / strain F) ATCC VR-733 infected in african geen monkey Vero cells assessed as viral cytopathic effect at pH 7 incubated for 1 hr measured after 6 days by three-fold serial dilution assay; assay type: functional, organism-based; conditions: for pIC50: Human alphaherpesvirus 1, Strain F ATCC VR 733, Vero, read-out: IC50; for IC50: vero; in short: as §1
[7] = test system: Escherichia coli; experiment: Ratio of MBC for Escherichia coli ATCC 25922 at pH 7 to MBC for Escherichia coli ATCC 25922 at pH 4; assay type: functional; in short: as §3
[8] = test system: Staphylococcus aureus; experiment: Bactericidal activity against Staphylococcus aureus ATCC 29213 at pH 4 after 1 hr by CLSI method; assay type: functional; conditions: ATCC 29213, 1 h; in short: as §2
[9] = test system: Human adenovirus 5; experiment: Virucidal activity against Adenovirus 5 ATCC VR-1516 infected in human A549 cells assessed as viral cytopathic effect at pH 7 incubated for 1 hr measured after 6 days by three-fold serial dilution assay; assay type: functional, organism-based; conditions: for pIC50: Human mastadenovirus C, ATCC VR-1516, A549, read-out: IC50; for IC50: a549; in short: as §1
[10] = test system: Escherichia coli; experiment: Bactericidal activity against Escherichia coli ATCC 25922 at pH 4 after 1 hr by CLSI method; assay type: functional; conditions: ATCC 25922, 1 h; in short: as §2
[11] = Toxicity in epiocular tissue irritancy model (unknown origin) assessed as tissue viability up to 46 mins relative to control; assay type: tissue-based, Eye; conditions: read-out: Activity
In short: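 EpiOcular tissue model: after exposure, tissues were rinsed in PBS and held in MTT for 3 h, then extracted overnight. Viability was read from MTT absorbance against untreated control and correlated with a Draize-type irritancy score.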

[12] = Stability of the compound in aqueous solution; assay type: physicochemical; conditions: buffer

SMILES	Ratio IC50 [1]	pIC50 [2]	MBC [3] [mg/L]	MBC [4] [mg/L]	Ratio [5]	pIC50 [6]	Ratio [7]	MBC [8] [mg/L]	pIC50 [9]	MBC [10] [mg/L]	IC50 [2]	IC50 [6]	IC50 [9]	viability at 46 min [11] [%]	Stability [12]
CC(C)(CCS(=O)(=O)CCO)N(Cl)Cl	3.2	5.85	8 (≈ 30.3 µM)	16 (≈ 60.6 µM)	16	6.15	16	1 (≈ 3.79 µM)	5.35	0.5 (≈ 1.89 µM)					
CC(C)(CCS(=O)(=O)CCCO)N(Cl)Cl											ND(Unstable)	ND(Unstable)	ND(Unstable)		
CC(C)(CO)CS(=O)(=O)CCC(C)(C)N(Cl)Cl		5.74	64 (≈ 209 µM)	128 (≈ 418 µM)		6.05		2 (≈ 6.53 µM)	5.02	4 (≈ 13.1 µM)					
CC(C)(CCS(=O)(=O)CCCCCCCCO)N(Cl)Cl			256 (≈ 735 µM)	128 (≈ 367 µM)					4.49		ND(Unstable)				
CC(C)(CCS(=O)(=O)CC(O)CO)N(Cl)Cl (stereo not drawn)	10	5.57	16 (≈ 54.4 µM)	4 (≈ 13.6 µM)	2	5.82	8	2 (≈ 6.8 µM)	4.59	2 (≈ 6.8 µM)				50	
CC(C)(CCS(=O)(=O)C[C@H](O)CO)N(Cl)Cl		5.66	32 (≈ 109 µM)	4 (≈ 13.6 µM)		5.92		2 (≈ 6.8 µM)	4.85	2 (≈ 6.8 µM)					
CC(C)(CCS(=O)(=O)C[C@@H](O)CO)N(Cl)Cl		5.62	32 (≈ 109 µM)	4 (≈ 13.6 µM)		6.00		1 (≈ 3.4 µM)	4.89	2 (≈ 6.8 µM)					
CC(C)(CCS(=O)(=O)CC(O)C(O)CO)N(Cl)Cl (stereo not drawn)			128 (≈ 395 µM)	32 (≈ 98.7 µM)				1 (≈ 3.08 µM)		2 (≈ 6.17 µM)					
CC(C)(CCS(=O)(=O)C(CO)C(O)CO)N(Cl)Cl (stereo not drawn)		5.82	64 (≈ 197 µM)	16 (≈ 49.3 µM)		5.52		2 (≈ 6.17 µM)	4.72	2 (≈ 6.17 µM)					
CC(C)(CCS(=O)(=O)CCC(O)CO)N(Cl)Cl (stereo not drawn)		5.85	64 (≈ 208 µM)	16 (≈ 51.9 µM)		5.92		1 (≈ 3.24 µM)	4.74	2 (≈ 6.49 µM)					
CC(C)(CCS(=O)(=O)CCCCC(O)CO)N(Cl)Cl (stereo not drawn)											ND(Unstable)	ND(Unstable)	ND(Unstable)		
CO[C@H]1O[C@H](CS(=O)(=O)CCC(C)(C)N(Cl)Cl)[C@@H](O)[C@H](O)[C@H]1O			512 (≈ 1290 µM)	256 (≈ 646 µM)				8 (≈ 20.2 µM)		8 (≈ 20.2 µM)					
CC(=O)OCC(O)CS(=O)(=O)CCC(C)(C)N(Cl)Cl (stereo not drawn)			64 (≈ 190 µM)	32 (≈ 95.2 µM)				4 (≈ 11.9 µM)		2 (≈ 5.95 µM)					
CC(=O)OCC(CS(=O)(=O)CCC(C)(C)N(Cl)Cl)OC(C)=O (stereo not drawn)			128 (≈ 338 µM)	128 (≈ 338 µM)				2 (≈ 5.29 µM)		1 (≈ 2.64 µM)					
CC(C)(CS(=O)(=O)CCO)N(Cl)Cl		5.64						1 (≈ 4 µM)		1 (≈ 4 µM)		ND(Unstable)	ND(Unstable)		
CN(CCO)S(=O)(=O)CCC(C)(C)N(Cl)Cl		5.82	64 (≈ 218 µM)	128 (≈ 437 µM)		5.92		1 (≈ 3.41 µM)	4.85	2 (≈ 6.82 µM)					
CN(CCCO)S(=O)(=O)CCC(C)(C)N(Cl)Cl											ND(Unstable)	ND(Unstable)	ND(Unstable)		Stable
